Results from ChEMBL document CHEMBL3046367, “Potent and specific bactericidal effect of juglone (5-hydroxy-1,4-naphthoquinone) on the fire blight pathogen Erwinia amylovora” (J Agric Food Chem, 2012).
In brackets after ≈: the same amount, converted by molar mass. Activity calls are given as the source filed them. The rule behind the calls is not given here.

What was measured:
Erwinia amylovora [1] = assay: Bactericidal activity against Erwinia amylovora 295/93 assessed as growth inhibition in King's B full medium measured at pH 7.2 after overnight incubation by suspension culture assay; type: functional
Summary of the method: (§1)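 Growth inhibition in suspension culture in King's B medium (peptone, K2HPO4, MgSO4, glycerol; pH 7.2). Overnight culture diluted to OD600 0.2, compound added from stocks in ethanol or DMSO (up to 5% v/v) beside solvent controls; 28 °C, 200 rpm; OD600 read at 0–8 h every 2 h and at 15 or 24 h. MIC = lowest concentration giving complete growth inhibition after overnight incubation; at least triplicate.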

Erwinia amylovora [2] = assay: Bactericidal activity against Erwinia amylovora bv.4 assessed as growth inhibition after 10 min; type: functional; conditions: bv.4, 10 min
Erwinia amylovora [3] = assay: Bactericidal activity against Erwinia amylovora 657 assessed as growth inhibition at pH 7.2 by suspension culture assay; type: functional; summary of the method: as §1
Erwinia amylovora [4] = assay: Bactericidal activity against Erwinia amylovora 295/93 assessed as colony growth inhibition at 25 uM at pH 4.5 by plating assay in presence of 0.5 mg/l mushroom tyrosinase; type: functional, organism-based
Erwinia amylovora [5] = assay: Bactericidal activity against Erwinia amylovora 846 assessed as growth inhibition at pH 7.2 by suspension culture assay; type: functional; summary of the method: as §1
Erwinia amylovora [6] = assay: Bactericidal activity against Erwinia amylovora 893 assessed as growth inhibition at pH 7.2 by suspension culture assay; type: functional; summary of the method: as §1
Erwinia amylovora [7] = assay: Bactericidal activity against 2x10^8 CFU/mL Erwinia amylovora 295/93 cells assessed as late restarting of growth from surviving cells at <10 uM by suspension culture assay; type: functional, organism-based
Erwinia amylovora [8] = assay: Bactericidal activity against Erwinia amylovora 295/93 assessed as inhibition of bacterial growth under infection conditions in hrp gene expression inducing medium at pH 7.0 after overnight incubation by suspension culture assay; type: functional
Summary of the method: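 E. amylovora 295/93 started at OD600 0.2, 28 °C with shaking, OD600 followed. MIC = lowest concentration completely inhibiting growth after overnight incubation, beside solvent controls.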

Erwinia amylovora [9] = assay: Bactericidal activity against Erwinia amylovora 782 assessed as growth inhibition at pH 7.2 by suspension culture assay; type: functional; summary of the method: as §1
Pseudomonas fluorescens = assay: Bactericidal activity against Pseudomonas fluorescens A506 assessed as growth inhibition at pH 7.2 by suspension culture assay; type: functional; summary of the method: as §1
Erwinia amylovora [10] = assay: Bactericidal activity against Erwinia amylovora 385R assessed as growth inhibition at pH 7.2 by suspension culture assay; type: functional; summary of the method: as §1
Bacillus subtilis = assay: Bactericidal activity against Bacillus subtilis NCTC 10315 assessed as growth inhibition at pH 7.2 by suspension culture assay; type: functional; summary of the method: as §1
Erwinia amylovora [11] = assay: Bactericidal activity against Erwinia amylovora 562 assessed as growth inhibition at pH 7.2 by suspension culture assay; type: functional; summary of the method: as §1
Erwinia amylovora [12] = assay: Bactericidal activity against Erwinia amylovora 872 assessed as growth inhibition at pH 7.2 by suspension culture assay; type: functional; summary of the method: as §1
Erwinia billingiae = assay: Bactericidal activity against Erwinia billingiae 6830 assessed as growth inhibition at pH 7.2 by suspension culture assay; type: functional; summary of the method: as §1
Erwinia amylovora [13] = assay: Bactericidal activity against Erwinia amylovora 295/93 assessed as growth inhibition at 2.5 uM at pH 4.0 to 8.0 by suspension culture assay; type: functional, organism-based
Summary of the method: (§2)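 E. amylovora 295/93 grown in King's B medium brought to pH values between 4 and 8 with 1 M HCl or NaOH before sterilisation. Culture set to OD600 0.2, 28 °C, 200 rpm, OD600 monitored over time; solvent controls run in parallel.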

Erwinia piriflorinigrans = assay: Bactericidal activity against Erwinia piriflorinigrans 5888 assessed as growth inhibition at pH 7.2 by suspension culture assay; type: functional; summary of the method: as §1
Erwinia amylovora [14] = assay: Bactericidal activity against Erwinia amylovora 363 assessed as growth inhibition at pH 7.2 by suspension culture assay; type: functional; summary of the method: as §1
Pantoea agglomerans = assay: Bactericidal activity against Pantoea agglomerans 599 assessed as growth inhibition at pH 7.2 by suspension culture assay; type: functional; summary of the method: as §1
[15] = Activity of Agaricus bisporus (mushroom) tyrosinase assessed as drug oxidation by photometric analysis; type: ADME
Erwinia amylovora [16] = assay: Bactericidal activity against Erwinia amylovora 237R assessed as growth inhibition at pH 7.2 by suspension culture assay; type: functional; summary of the method: as §1
Escherichia coli = assay: Bactericidal activity against Escherichia coli assessed as growth inhibition at pH 7.2 by suspension culture assay; type: functional; summary of the method: as §1
Erwinia amylovora [17] = assay: Bactericidal activity against Erwinia amylovora 295/93 assessed as growth inhibition at 10 uM preincubated for 1 hr with UV/visible light by suspension culture assay; type: functional, organism-based
Summary of the method: (§3)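 1 mM stock in ethanol exposed for 1 h to bright sunlight (UV plus visible) or to sunlight behind a UV-blocking glass screen; dark-kept solution as control. Added at nominal 10 μM to growing E. amylovora suspension cultures; growth followed by OD600.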

Erwinia amylovora [18] = assay: Bactericidal activity against Erwinia amylovora 894 assessed as growth inhibition at pH 7.2 by suspension culture assay; type: functional; summary of the method: as §1
Erwinia amylovora [19] = assay: Bactericidal activity against Erwinia amylovora 295/93 at 10 uM after 30 min; type: functional, organism-based
Summary of the method: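 Bactericidal versus bacteriostatic test: about 10^5 E. amylovora cells in suspension culture exposed to 10 μM for 30 min, then plated on King's B medium to check for surviving colonies.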

Erwinia amylovora [20] = assay: Bactericidal activity against Erwinia amylovora 295/93 assessed as growth inhibition at 10 uM preincubated for 1 hr with visible light by suspension culture assay; type: functional, organism-based; summary of the method: as §3
Erwinia amylovora [21] = assay: Bactericidal activity against Erwinia amylovora 792 assessed as growth inhibition at pH 7.2 by suspension culture assay; type: functional; summary of the method: as §1
Erwinia amylovora [22] = assay: Bactericidal activity against Erwinia amylovora 295/93 assessed as colony growth inhibition at 25 uM at pH 7.2 by plating assay in presence of 0.5 mg/l mushroom tyrosinase; type: functional, organism-based
Erwinia tasmaniensis = assay: Bactericidal activity against Erwinia tasmaniensis 37/10 assessed as growth inhibition at pH 7.2 by suspension culture assay; type: functional; summary of the method: as §1
[23] = test system: Pectobacterium carotovorum; assay: Bactericidal activity against Pectobacterium carotovorum NCPB 312 assessed as growth inhibition at pH 7.2 by suspension culture assay; type: functional; summary of the method: as §1
Erwinia amylovora [24] = assay: Bactericidal activity against Erwinia amylovora 295/93 assessed as growth inhibition at pH 4.5 after overnight incubation by suspension culture assay; type: functional; summary of the method: as §2
Erwinia amylovora [25] = assay: Bactericidal activity against Erwinia amylovora 295/93 assessed as growth inhibition applied as spray solution; type: functional, organism-based
Erwinia amylovora [26] = assay: Bactericidal activity against Erwinia amylovora 797 assessed as growth inhibition at pH 7.2 by suspension culture assay; type: functional; summary of the method: as §1
Erwinia amylovora [27] = assay: Bactericidal activity against Erwinia amylovora 513 assessed as growth inhibition at pH 7.2 by suspension culture assay; type: functional; summary of the method: as §1
Erwinia amylovora [28] = assay: Bactericidal activity against Erwinia amylovora 793 assessed as growth inhibition at pH 7.2 by suspension culture assay; type: functional; summary of the method: as §1
Erwinia amylovora [29] = assay: Bactericidal activity against Erwinia amylovora 871 assessed as growth inhibition at pH 7.2 by suspension culture assay; type: functional; summary of the method: as §1
Erwinia pyrifoliae = assay: Bactericidal activity against Erwinia pyrifoliae 4171 assessed as growth inhibition at pH 7.2 by suspension culture assay; type: functional; summary of the method: as §1
Erwinia amylovora [30] = assay: Bactericidal activity against Erwinia amylovora 627 assessed as growth inhibition at pH 7.2 by suspension culture assay; type: functional; summary of the method: as §1
Erwinia amylovora [31] = assay: Bactericidal activity against mixture of two strains of Erwinia amylovora 295/93 and 763 inoculated in Malus x domestica cv. Gala flowers assessed as prevention of infection at 0.01 mM applied two times at 2 hr after bacterial exposure measured after 8 to 10 days by In vitro flower inoculation assay; type: functional, 295/93/763
Summary of the method: (§4)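 Gala flowers (balloon stage, from greenhouse-forced potted trees) opened on 10% sucrose at 28 °C for 24 h, in series of 20. Each inoculated with 1 μL of a 1×10^7 CFU/mL mix of strains 295/93 and 763 on the styles. After 2 h, sprayed twice with 150 μL; water as negative control. Kept at 70% humidity and 22 °C, with a water-plus-fungicide spray at day 2. Infected flowers per series scored at 8–10 days; assay valid only if water controls reached ≥50% infection.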

Erwinia amylovora [32] = assay: Bactericidal activity against mixture of two strains of Erwinia amylovora 295/93 and 763 inoculated in Malus x domestica cv. Gala flowers assessed as prevention of infection at 0.06% applied two times at 2 hr after bacterial exposure measured after 8 to 10 days by In vitro flower inoculation assay; type: functional, 295/93/763; summary of the method: as §4

Compound: CC1=C(C)C(=O)C(C)=C(C)C1=O
- MIC (Erwinia amylovora [1]): inactive

Compound: COc1cc(O)c2c(c1)C(=O)c1cc(C)cc(O)c1C2=O
- MIC (Erwinia amylovora [1]): inactive

Compound: Cc1cc(O)c2c(c1)C(=O)c1cc(O)cc(O)c1C2=O
- MIC (Erwinia amylovora [1]): inactive

Compound: Cc1cc(O)c2c(c1)C(=O)c1cccc(O)c1C2=O
- MIC (Erwinia amylovora [1]): inactive

Compound: O=C(O)c1cc(O)c2c(c1)C(=O)c1cccc(O)c1C2=O
- MIC (Erwinia amylovora [1]): inactive

Compound: O=C1C(O)=C(C2=C(O)C(=O)c3ccccc3C2=O)C(=O)c2ccccc21
- MIC (Erwinia amylovora [1]): inactive

Compound: O=C1c2cccc(O)c2C(=O)c2c(O)cc(CO)cc21
- MIC (Erwinia amylovora [1]): inactive

Compound: O=C1c2ccccc2C(=O)c2c1cc(S(=O)(=O)O)c(O)c2O
- MIC (Erwinia amylovora [1]): inactive

Compound: O=C1c2ccccc2C(=O)c2c1ccc(O)c2O
- MIC (Erwinia amylovora [1]): inactive

Compound: O=C1c2ccccc2C(=O)c2ccccc21
- MIC (Erwinia amylovora [1]): inactive

Compound: O=C1C=CC(=O)C=C1 [BENZOQUINONE]
- MIC (Erwinia amylovora [2]): 10 µM (≈ 1.08 µg/mL)
- MIC (Erwinia amylovora [1]): 100 µM (≈ 10.8 µg/mL)

Compound: O=C1C=CC(=O)c2c(O)cccc21 [JUGLONE]
- MIC (Erwinia amylovora [3]): 10 µM (≈ 1.74 µg/mL)
- growth inhibition (GI) (Erwinia amylovora [4]): Active
- MIC (Erwinia amylovora [5]): 20 µM (≈ 3.48 µg/mL)
- MIC (Erwinia amylovora [6]): 10 µM (≈ 1.74 µg/mL)
- Activity (Erwinia amylovora [7]): Active
- MIC (Erwinia amylovora [8]): 5 µM (≈ 0.871 µg/mL)
- MIC (Erwinia amylovora [9]): 10 µM (≈ 1.74 µg/mL)
- MIC (Pseudomonas fluorescens): > 1000 µM
- MIC (Erwinia amylovora [10]): 10 µM (≈ 1.74 µg/mL)
- MIC (Bacillus subtilis): 50 µM (≈ 8.71 µg/mL)
- MIC (Erwinia amylovora [11]): 10 µM (≈ 1.74 µg/mL)
- MIC (Erwinia amylovora [12]): 20 µM (≈ 3.48 µg/mL)
- MIC (Erwinia billingiae): 1000 µM (≈ 174 µg/mL)
- growth inhibition (GI) (Erwinia amylovora [13]): inactive
- MIC (Erwinia amylovora [1]): 10 µM (≈ 1.74 µg/mL)
- MIC (Erwinia piriflorinigrans): 500 µM (≈ 87.1 µg/mL)
- MIC (Erwinia amylovora [14]): 20 µM (≈ 3.48 µg/mL)
- MIC (Pantoea agglomerans): 500 µM (≈ 87.1 µg/mL)
- Activity [15]: Active
- MIC (Erwinia amylovora [16]): 10 µM (≈ 1.74 µg/mL)
- MIC (Escherichia coli): 1000 µM (≈ 174 µg/mL)
- growth inhibition (GI) (Erwinia amylovora [17]): inactive
- MIC (Erwinia amylovora [18]): 10 µM (≈ 1.74 µg/mL)
- Activity (Erwinia amylovora [19]): Active
- growth inhibition (GI) (Erwinia amylovora [20]): Active
- MIC (Erwinia amylovora [21]): 10 µM (≈ 1.74 µg/mL)
- growth inhibition (GI) (Erwinia amylovora [22]): inactive
- MIC (Erwinia tasmaniensis): 500 µM (≈ 87.1 µg/mL)
- MIC [23]: 500 µM (≈ 87.1 µg/mL)
- MIC (Erwinia amylovora [24]): 2.5 µM (≈ 0.435 µg/mL)
- growth inhibition (GI) (Erwinia amylovora [25]): Active
- MIC (Erwinia amylovora [26]): 20 µM (≈ 3.48 µg/mL)
- MIC (Erwinia amylovora [27]): 10 µM (≈ 1.74 µg/mL)
- MIC (Erwinia amylovora [28]): 10 µM (≈ 1.74 µg/mL)
- MIC (Erwinia amylovora [29]): 10 µM (≈ 1.74 µg/mL)
- MIC (Erwinia pyrifoliae): 20 µM (≈ 3.48 µg/mL)
- MIC (Erwinia amylovora [30]): 20 µM (≈ 3.48 µg/mL)
- Efficacy (Erwinia amylovora [31]): 67%

Compound: O=C1C=C(O)C(=O)c2ccccc21 [LAWSONE]
- MIC (Erwinia amylovora [1]): 2500 µM (≈ 435 µg/mL)

Compound: CC1=CC(=O)c2ccccc2C1=O [MENADIONE]
- MIC (Erwinia amylovora [1]): 250 µM (≈ 43 µg/mL)

Compound: O=C1C=CC(=O)c2c(O)ccc(O)c21 [NAPHTHAZALIN]
- MIC (Erwinia amylovora [1]): 10 µM (≈ 1.9 µg/mL)

Compound: CC1=CC(=O)c2c(O)cccc2C1=O [PLUMBAGIN]
- MIC (Erwinia amylovora [1]): 100 µM (≈ 18.8 µg/mL)

Compound: CC(C)=CC[C@@H](O)C1=CC(=O)c2c(O)ccc(O)c2C1=O [SHIKONIN]
- MIC (Erwinia amylovora [1]): 100 µM (≈ 28.8 µg/mL)

Compound: CN[C@@H]1[C@H](O[C@H]2[C@H](O[C@H]3[C@H](O)[C@@H](O)[C@H](N=C(N)N)[C@@H](O)[C@@H]3N=C(N)N)O[C@@H](C)[C@]2(O)C=O)O[C@@H](CO)[C@H](O)[C@H]1O [STREPTOMYCIN]
- MIC (Erwinia amylovora [1]): 10 µM (≈ 5.82 µg/mL)
- Efficacy (Erwinia amylovora [32]): 75%
